According to ChEMBL document CHEMBL4390654, “Microwave-assisted solid-phase synthesis of antisense acpP peptide nucleic acid-peptide conjugates active against colistin- and tigecycline-resistant E. coli and K. pneumoniae” (Eur J Med Chem, 2019):

Tests used:
Escherichia coli [1] = assay: Antibacterial activity against Escherichia coli ATCC 25922 assessed as reduction in microbial growth incubated for 20 hrs; format: functional; conditions: ATCC 25922, 20 h
Outline: (§1)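 Broth microdilution MIC (modified Hancock protocol) in non-binding polystyrene plates. Inoculum ~2 × 10^5 CFU/mL in Mueller-Hinton broth with Mg²⁺ and Ca²⁺ at 4 mg/L each. Compounds dissolved in water, diluted in 0.01% acetic acid/0.2% BSA (final), added as 10× stocks. Covered plates incubated 20 h at 35 °C (± 2 °C) with 220 rpm circular shaking before MIC read.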

Escherichia coli [2] = assay: Antibacterial activity against Escherichia coli lacking a functional SbmA assessed as reduction in microbial growth incubated for 20 hrs
Outline: (§2)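 Broth microdilution MIC after a modified Hancock protocol for cationic peptides, in non-binding polystyrene plates. Inoculum ~2 × 10^5 CFU/mL in Mueller-Hinton broth with Mg²⁺ and Ca²⁺ at 4 mg/L each. Compounds dissolved in water, diluted in 0.01% acetic acid, 0.2% BSA (final), added as 10× aliquots. Covered plates incubated 20 h at 35 °C (± 2 °C) with shaking at 220 rpm. MIC read as lowest inhibiting concentration.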

Klebsiella pneumoniae [3] = assay: Antibacterial activity against Klebsiella pneumoniae ATCC 13883 assessed as reduction in microbial growth incubated for 20 hrs; format: functional; conditions: ATCC 13883, 20 h; outline: as §2
Pseudomonas aeruginosa [4] = assay: Antibacterial activity against Pseudomonas aeruginosa PAO1 assessed as reduction in microbial growth incubated for 20 hrs; format: functional; conditions: PAO1, 20 h; outline: as §2
Pseudomonas aeruginosa [5] = assay: Antibacterial activity against Pseudomonas aeruginosa ATCC 27853 assessed as reduction in microbial growth incubated for 20 hrs; format: functional; conditions: ATCC 27853, 20 h; outline: as §2
Acinetobacter baumannii [6] = assay: Antibacterial activity against Acinetobacter baumannii ATCC 19606 assessed as reduction in microbial growth incubated for 20 hrs; format: functional; conditions: ATCC 19606 = CIP 70.34 = JCM 6841, 20 h; outline: as §2
Staphylococcus aureus = assay: Antibacterial activity against Staphylococcus aureus ATCC 29213 assessed as reduction in microbial growth incubated for 20 hrs; format: functional; conditions: ATCC 29213, 20 h; outline: as §2
Escherichia coli [7] = assay: Antibacterial activity against multi-drug resistant Escherichia coli NMI 3548/14 assessed as reduction in microbial growth incubated for 20 hrs; format: functional; conditions: NMI 3548/14, 20 h; outline: as §1
Escherichia coli [8] = assay: Antibacterial activity against multi-drug resistant Escherichia coli NMI 3898/15 assessed as reduction in microbial growth incubated for 20 hrs; format: functional; conditions: NMI 3898/15, 20 h; outline: as §1
Klebsiella pneumoniae [9] = assay: Antibacterial activity against multi-drug resistant Klebsiella pneumoniae NMI 2697/14 assessed as reduction in microbial growth incubated for 20 hrs; format: functional; conditions: NMI 2697/14, 20 h; outline: as §1
Klebsiella pneumoniae [10] = assay: Antibacterial activity against multi-drug resistant Klebsiella pneumoniae NMI 3081/09 assessed as reduction in microbial growth incubated for 20 hrs; format: functional; conditions: NMI 3081/09, 20 h; outline: as §1
[11] = Hemolytic activity against RBC (unknown origin) at 100 uM; format: ADME, cell-based, Erythrocyte; conditions: red blood cells (erythrocytes); read-out: Activity
Escherichia coli [12] = assay: Antibacterial activity against NDM-1 producing multi-drug resistant Escherichia coli NMI 3371/16 ST101 assessed as reduction in microbial growth incubated for 20 hrs; format: functional; conditions: NMI 3371/16 ST101, 20 h; outline: as §1
Escherichia coli [13] = assay: Antibacterial activity against NDM-5 producing multi-drug resistant Escherichia coli NMI 636/15 ST405 assessed as reduction in microbial growth incubated for 20 hrs; format: functional; conditions: NMI 636/15 ST405, 20 h; outline: as §1
Escherichia coli [14] = assay: Antibacterial activity against NDM-1 producing multi-drug resistant Escherichia coli NMI 5428/11 ST410 assessed as reduction in microbial growth incubated for 20 hrs; format: functional; conditions: NMI 5428/11 ST410, 20 h; outline: as §1
Pseudomonas aeruginosa [15] = assay: Antibacterial activity against multi-drug resistant Pseudomonas aeruginosa NMI 506/17 assessed as reduction in microbial growth incubated for 20 hrs; format: functional; conditions: NMI 506/17, 20 h; outline: as §1
Acinetobacter baumannii [16] = assay: Antibacterial activity against Acinetobacter baumannii NMI 3658/17 assessed as reduction in microbial growth incubated 20 hrs; format: functional; conditions: NMI 3658/17, 20 h; outline: as §2
[17] = Ratio of MIC for Escherichia coli lacking functional SbmA to MIC for Escherichia coli ATCC 25922
[18] = Ratio of MIC for Escherichia coli ATCC 25922 to MIC against Escherichia coli NMI 3898/15; format: functional

Row | Compound | MIC (Escherichia coli [1]) | MIC (Escherichia coli [2]) | MIC (Klebsiella pneumoniae [3]) | MIC (Pseudomonas aeruginosa [4]) | MIC (Pseudomonas aeruginosa [5]) | MIC (Acinetobacter baumannii [6]) | MIC (Staphylococcus aureus) | MIC (Escherichia coli [7]) | MIC (Escherichia coli [8]) | MIC (Klebsiella pneumoniae [9]) | MIC (Klebsiella pneumoniae [10]) | hemolysis at 100 µM [11] | MIC (Escherichia coli [12]) | MIC (Escherichia coli [13]) | MIC (Escherichia coli [14]) | MIC (Pseudomonas aeruginosa [15]) | MIC (Acinetobacter baumannii [16]) | Ratio [17] | Ratio [18]
1 | CC[C@H](C)[C@H](NC(=O)[C@@H]1CCCN1C(=O)[C@H](CCCNC(=N)N)NC(=O)[C@@H]1CCCN1C(=O)[C@H](Cc1cnc[nH]1)NC(=O)[C@H](CO)NC(=O)[C@@H](NC(=O)[C@@H]1CCCN1C(=O)[C@H](CCCNC(=N)N)NC(=O)[C@@H]1CCCN1C(=O)[C@H](CO)NC(=O)[C@H](Cc1ccc(O)cc1)NC(=O)[C@@H]1CCCN1C(=O)[C@H](CCCNC(=N)N)NC(=O)[C@@H]1CCCN1C(=O)[C@H](CCCNC(=N)N)NC(=O)CCCCCNC(=O)[C@@H](N)CCCNC(=N)N)[C@@H](C)O)C(=O)N[C@@H](CCCNC(=N)N)C(=O)N[C@H](C(=O)N[C@@H](CS)C(=O)N[C@H](C(=O)N[C@@H](CS)C(=O)N[C@@H](C)C(=O)N[C@H](C(=O)N[C@@H](C)C(=O)N[C@@H](CS)C(=O)N[C@H](C(=O)N[C@@H](CS)C(=O)N[C@H](C(N)=O)[C@@H](C)O)[C@@H](C)O)[C@@H](C)O)[C@@H](C)O)C(C)C | 4 µg/mL | > 64 µg/mL | 2 to 4 µg/mL | > 64 µg/mL | > 64 µg/mL | 64 µg/mL | > 64 µg/mL | 1 to 2 µg/mL | 4 µg/mL | 32 µg/mL | 8 µg/mL | < 1% | 0.5 µg/mL | 1 µg/mL | 1 µg/mL | > 64 µg/mL | 32 µg/mL | > 16 | 2 to 8
2 | CC[C@@H](C)[C@@H](NC(=O)[C@@H](CCCCN)NC(=O)[C@@H]([C@H](C)CC)N(C(=O)[C@@H](CCCNC(=N)N)NC(=O)CCCCCNC(=O)[C@H](N)CCCNC(=N)N)C(=O)[C@@H](CCCNC(=N)N)NC(=O)CCCCCNC(=O)[C@H](N)CCCNC(=N)N)C(=O)N[C@H](CC(C)C)C(=O)N[C@H](Cc1ccccc1)C(=O)N[C@H](CCC(N)=O)C(=O)N[C@H](CC(N)=O)C(=O)N[C@H](CCCNC(=N)N)C(=O)N[C@H](CCCNC(=N)N)C(=O)N[C@H](CCSC)C(=O)N[C@H](CCCCN)C(=O)N[C@H](Cc1c[nH]c2ccccc12)C(=O)N[C@H](CCCCN)C(=O)N[C@H](CCCCN)C(N)=O | 2 to 4 µg/mL | 2 µg/mL | 4 µg/mL | 1 µg/mL | 2 µg/mL | 2 µg/mL | 2 to 4 µg/mL | 1 µg/mL | 2 µg/mL | 16 µg/mL | 16 µg/mL | < 1% | 2 µg/mL | 2 µg/mL | 1 to 2 µg/mL | 4 µg/mL | 2 µg/mL | – | –
3 | CC[C@@H](C)[C@@H](NC(=O)[C@H]1CCCN1C(=O)[C@@H](CCCNC(=N)N)NC(=O)[C@H]1CCCN1C(=O)[C@@H](Cc1cnc[nH]1)NC(=O)[C@@H](CO)NC(=O)[C@H](NC(=O)[C@H]1CCCN1C(=O)[C@@H](CCCNC(=N)N)NC(=O)[C@H]1CCCN1C(=O)[C@@H](CO)NC(=O)[C@@H](Cc1ccc(O)cc1)NC(=O)[C@H]1CCCN1C(=O)[C@@H](CCCNC(=N)N)NC(=O)[C@H]1CCCN1C(=O)[C@@H](CCCNC(=N)N)NC(=O)CCCCCNC(=O)[C@H](N)CCCNC(=N)N)[C@H](C)O)C(=O)N[C@H](CCCNC(=N)N)C(=O)N[C@@H](C(N)=O)C(C)C | > 64 µg/mL | > 64 µg/mL | > 64 µg/mL | > 64 µg/mL | – | > 64 µg/mL | > 64 µg/mL | > 64 µg/mL | > 64 µg/mL | > 64 µg/mL | > 64 µg/mL | < 1% | – | – | – | – | – | – | –
